Experimental data from ChEMBL document CHEMBL3612027, “Substrate-guided optimization of the syringolins yields potent proteasome inhibitors with activity against leukemia cell lines” (Bioorg Med Chem, 2015).

Legend:
NCI-H322M = assay: Cytotoxicity against human NCI-H322M cells assessed as cell growth at 10 uM after 48 hrs relative to control; format: functional; details: read-out: Activity
Summary of the method: (§1)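 Run at the National Cancer Institute as a single-dose screen across its 60-cell-line cancer panel. Compound was tested at 10 micromolar, and growth was expressed as a percentage of negative-control cultures.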

K562 [1] = assay: Cytotoxicity against human K562 cells assessed as cell growth at 10 uM after 48 hrs relative to control; format: functional; details: K562, 48 h, read-out: Activity; summary of the method: as §1
OVCAR-5 = assay: Cytotoxicity against human OVCAR5 cells assessed as cell growth at 10 uM after 48 hrs relative to control; format: functional; details: OVCAR-5, 48 h, read-out: Activity; summary of the method: as §1
CAKI-1 = assay: Cytotoxicity against human Caki1 cells assessed as cell growth at 10 uM after 48 hrs relative to control; format: functional; details: CAKI-1, 48 h, read-out: Activity; summary of the method: as §1
K562 [2] = assay: Cytotoxicity against human K562 cells after 48 hrs; format: functional; details: K562, 48 h
CCRF-CEM = assay: Cytotoxicity against human CCRF-CEM cells assessed as cell growth at 10 uM after 48 hrs relative to control; format: functional; details: read-out: Activity; summary of the method: as §1
[3] = molecular target: T1, Proteasome Macropain subunit MB1 (Homo sapiens, UniProt P28074); assay: Inhibition of human 20S proteasome beta5 subunit using Suc-LLVY-AMC as substrate by fluorescence assay
T1 sequence (P28074 whole entry): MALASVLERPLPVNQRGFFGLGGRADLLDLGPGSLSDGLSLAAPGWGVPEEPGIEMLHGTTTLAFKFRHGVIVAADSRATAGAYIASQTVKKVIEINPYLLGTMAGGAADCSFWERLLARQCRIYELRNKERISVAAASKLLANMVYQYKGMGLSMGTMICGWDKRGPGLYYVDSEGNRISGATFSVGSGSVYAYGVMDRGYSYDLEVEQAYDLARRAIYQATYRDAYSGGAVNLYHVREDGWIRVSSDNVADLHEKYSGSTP

NCI/ADR-RES = assay: Cytotoxicity against human NCI/ADR-RES cells assessed as cell growth at 10 uM after 48 hrs relative to control; format: functional; details: read-out: Activity; summary of the method: as §1
HCC 2998 = assay: Cytotoxicity against human HCC2998 cells assessed as cell growth at 10 uM after 48 hrs relative to control; format: functional; details: HCC 2998, 48 h, read-out: Activity; summary of the method: as §1
MOLT-4 = assay: Cytotoxicity against human MOLT4 cells after 48 hrs; format: functional; details: MOLT-4, 48 h
MDA-MB-231 = assay: Cytotoxicity against human MDA-MB-231 cells assessed as cell growth at 10 uM after 48 hrs relative to control; format: functional; details: MDA-MB-231, 48 h, read-out: Activity; summary of the method: as §1
SK-MEL-2 = assay: Cytotoxicity against human SK-MEL-2 cells assessed as cell growth at 10 uM after 48 hrs relative to control; format: functional; details: SK-MEL-2, 48 h, read-out: Activity; summary of the method: as §1
[4] = Cytotoxicity against human Hs578T cells assessed as cell growth at 10 uM after 48 hrs relative to control; format: functional; details: Hs-578T, read-out: Activity; summary of the method: as §1
U-251 = assay: Cytotoxicity against human U251 cells assessed as cell growth at 10 uM after 48 hrs relative to control; format: functional; details: U-251, 48 h, read-out: Activity
Summary of the method: (§2)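 Submitted to the National Cancer Institute for a single-dose screen at 10 micromolar against 60 cancer cell lines. Growth is expressed relative to negative-control cultures.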

A549 = assay: Cytotoxicity against human A549 cells assessed as cell growth at 10 uM after 48 hrs relative to control; format: functional; details: A549, 48 h, read-out: Activity; summary of the method: as §1
M14 = assay: Cytotoxicity against human M14 cells assessed as cell growth at 10 uM after 48 hrs relative to control; format: functional; details: M14, 48 h, read-out: Activity; summary of the method: as §1
Malme-3M = assay: Cytotoxicity against human MALME-3M cells assessed as cell growth at 10 uM after 48 hrs relative to control; format: functional; details: read-out: Activity; summary of the method: as §1
MCF7 = assay: Cytotoxicity against human MCF7 cells assessed as cell growth at 10 uM after 48 hrs relative to control; format: functional; details: MCF7, 48 h, read-out: Activity; summary of the method: as §1
OVCAR-3 = assay: Cytotoxicity against human OVCAR3 cells assessed as cell growth at 10 uM after 48 hrs relative to control; format: functional; details: OVCAR-3, 48 h, read-out: Activity; summary of the method: as §1
DU-145 = assay: Cytotoxicity against human DU145 cells assessed as cell growth at 10 uM after 48 hrs relative to control; format: functional; details: DU-145, 48 h, read-out: Activity; summary of the method: as §1
MDA-MB-468 = assay: Cytotoxicity against human MDA-MB-468 cells assessed as cell growth at 10 uM after 48 hrs relative to control; format: functional; details: MDA-MB-468, 48 h, read-out: Activity; summary of the method: as §1
SW-620 = assay: Cytotoxicity against human SW620 cells assessed as cell growth at 10 uM after 48 hrs relative to control; format: functional; details: SW-620, 48 h, read-out: Activity; summary of the method: as §2
UACC-62 = assay: Cytotoxicity against human UACC62 cells assessed as cell growth at 10 uM after 48 hrs relative to control; format: functional; details: UACC-62, 48 h, read-out: Activity; summary of the method: as §2
UO-31 = assay: Cytotoxicity against human UO31 cells assessed as cell growth at 10 uM after 48 hrs relative to control; format: functional; details: UO-31, 48 h, read-out: Activity; summary of the method: as §2
RPMI-8226 = assay: Cytotoxicity against human RPMI8226 cells assessed as cell growth at 10 uM after 48 hrs relative to control; format: functional; details: RPMI-8226, 48 h, read-out: Activity; summary of the method: as §1
LOX IMVI = assay: Cytotoxicity against human LOXIMVI cells assessed as cell growth at 10 uM after 48 hrs relative to control; format: functional; details: read-out: Activity; summary of the method: as §1
HL-60 = assay: Cytotoxicity against human HL60 cells after 48 hrs; format: functional; details: HL-60, 48 h
UACC-257 = assay: Cytotoxicity against human UACC257 cells assessed as cell growth at 10 uM after 48 hrs relative to control; format: functional; details: UACC-257, 48 h, read-out: Activity; summary of the method: as §2
HCT-116 = assay: Cytotoxicity against human HCT116 cells assessed as cell growth at 10 uM after 48 hrs relative to control; format: functional; details: HCT-116, 48 h, read-out: Activity; summary of the method: as §1
SF-268 = assay: Cytotoxicity against human SF268 cells assessed as cell growth at 10 uM after 48 hrs relative to control; format: functional; details: SF-268, 48 h, read-out: Activity; summary of the method: as §1
PC-3 = assay: Cytotoxicity against human PC3 cells assessed as cell growth at 10 uM after 48 hrs relative to control; format: functional; details: PC-3, 48 h, read-out: Activity; summary of the method: as §1
SNB-19 = assay: Cytotoxicity against human SNB19 cells assessed as cell growth at 10 uM after 48 hrs relative to control; format: functional; details: SNB-19, 48 h, read-out: Activity; summary of the method: as §2
TK-10 = assay: Cytotoxicity against human TK10 cells assessed as cell growth at 10 uM after 48 hrs relative to control; format: functional; details: TK-10, 48 h, read-out: Activity; summary of the method: as §2
NCI-H23 = assay: Cytotoxicity against human NCI-H23 cells assessed as cell growth at 10 uM after 48 hrs relative to control; format: functional; details: NCI-H23, 48 h, read-out: Activity; summary of the method: as §1
NCI-H522 = assay: Cytotoxicity against human NCI-H522 cells assessed as cell growth at 10 uM after 48 hrs relative to control; format: functional; details: NCI-H522, 48 h, read-out: Activity; summary of the method: as §1

COC(=O)[C@@H](NC(=O)N[C@H](C(=O)N[C@H]1CCCCNC(=O)/C=C/[C@H](C(C)C)NC1=O)C(C)C)C(C)C
growth at 10 µM (NCI-H322M): 77%
growth at 10 µM (K562 [1]): 40.5%
growth at 10 µM (OVCAR-5): 58.4%
growth at 10 µM (CAKI-1): 103%
GI50 (K562 [2]): 6.12 µM
growth at 10 µM (CCRF-CEM): 15.1%
Ki [3]: 2120 nM
growth at 10 µM (NCI/ADR-RES): 100%
growth at 10 µM (HCC 2998): -0.39%
GI50 (MOLT-4): 4.73 µM
growth at 10 µM (MDA-MB-231): 24.4%
growth at 10 µM (SK-MEL-2): 1.6%
growth at 10 µM [4]: 4.52%
growth at 10 µM (U-251): 8.29%
growth at 10 µM (A549): 42.1%
growth at 10 µM (M14): 64.5%
growth at 10 µM (Malme-3M): 29.9%
growth at 10 µM (MCF7): 42.8%
growth at 10 µM (OVCAR-3): -39.6%
growth at 10 µM (DU-145): 42%
growth at 10 µM (MDA-MB-468): -0.21%
growth at 10 µM (SW-620): 30.3%
growth at 10 µM (UACC-62): 13.3%
growth at 10 µM (UO-31): 82.2%
growth at 10 µM (RPMI-8226): 15.2%
growth at 10 µM (LOX IMVI): -24.1%
GI50 (HL-60): 5.41 µM
growth at 10 µM (UACC-257): 33.4%
growth at 10 µM (HCT-116): 21.2%
growth at 10 µM (SF-268): -20.1%
growth at 10 µM (PC-3): 62%
growth at 10 µM (SNB-19): 34%
growth at 10 µM (TK-10): 85.8%
growth at 10 µM (NCI-H23): 34.2%

COC(=O)[C@@H](NC(=O)N[C@@H](Cc1ccccc1)C(=O)N[C@H]1CCCCNC(=O)/C=C/[C@H](Cc2ccccc2)NC1=O)C(C)C
growth at 10 µM (NCI-H322M): 98.1%
growth at 10 µM (NCI-H522): -37%
growth at 10 µM (K562 [1]): 34.7%
growth at 10 µM (OVCAR-5): 87%
growth at 10 µM (CAKI-1): 106%
GI50 (K562 [2]): 14.6 µM
growth at 10 µM (CCRF-CEM): 9.59%
Ki [3]: 447 nM
growth at 10 µM (NCI/ADR-RES): 98.8%
growth at 10 µM (HCC 2998): 5.56%
GI50 (MOLT-4): 3.32 µM
growth at 10 µM (MDA-MB-231): 23.2%
growth at 10 µM (SK-MEL-2): 0.98%
growth at 10 µM [4]: 24.9%
growth at 10 µM (U-251): 17.8%
growth at 10 µM (A549): 68.6%
growth at 10 µM (M14): 53.9%
growth at 10 µM (Malme-3M): -0.39%
growth at 10 µM (MCF7): 37.4%
growth at 10 µM (OVCAR-3): -36.7%
growth at 10 µM (DU-145): 46.1%
growth at 10 µM (MDA-MB-468): 0.26%
growth at 10 µM (SW-620): 23.1%
growth at 10 µM (UACC-62): 9.78%
growth at 10 µM (UO-31): 89.6%
growth at 10 µM (RPMI-8226): 7.17%
growth at 10 µM (LOX IMVI): -4.92%
GI50 (HL-60): 4.34 µM
growth at 10 µM (UACC-257): 16.4%
growth at 10 µM (HCT-116): 11.6%
growth at 10 µM (SF-268): 10.1%
growth at 10 µM (PC-3): 73.2%
growth at 10 µM (SNB-19): 39.8%
growth at 10 µM (TK-10): 75%
growth at 10 µM (NCI-H23): 44.8%
